Screens as filed in PubChem BioAssay.
DYRK1A inh – inhibitors of rat Dyrk1A kinase. AID 504441. hit rate 0.43% among 310,000. Q63470. inhibition, % at 12.5 µM. ADP-Glo luminescence, NFATc1 peptide; in the data active = inhibition above about 50%;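 also: plate controls were vehicle with enzyme for no effect and no enzyme for full effect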
Rtt109 HAT inh – blocks Candida albicans Rtt109/Vps75 acetyltransferase activity; inhibition, % at 34.9 µM; AID 540336; purified Rtt109/Vps75, ThioGlo CoA-SH fluorescence, 4 h; Q5AAJ8; hit rate 0.16% among 330,000;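 active = inhibition of at least 50% in every replicate; inconclusive = best replicate reaches 50% inhibition but some replicates fall short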
Target sequence (Q5AAJ8 whole entry, looked up): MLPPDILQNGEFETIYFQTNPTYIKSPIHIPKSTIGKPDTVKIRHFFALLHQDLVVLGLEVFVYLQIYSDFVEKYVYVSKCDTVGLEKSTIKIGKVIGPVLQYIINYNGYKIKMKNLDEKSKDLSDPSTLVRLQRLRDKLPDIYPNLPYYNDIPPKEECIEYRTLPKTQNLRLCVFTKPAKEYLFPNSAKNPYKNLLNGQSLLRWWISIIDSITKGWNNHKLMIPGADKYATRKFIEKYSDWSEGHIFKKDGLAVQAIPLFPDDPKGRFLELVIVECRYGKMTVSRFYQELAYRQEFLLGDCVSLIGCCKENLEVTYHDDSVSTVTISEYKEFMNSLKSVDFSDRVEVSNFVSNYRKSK
ALR inh – inhibitors of human sulfhydryl oxidase ALR | purified ALR, DTT oxidation, H2O2 HRP-luminol luminescence | inhibition, % (no concentration beside the values) | hit rate 3.8% among 290,000;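 active = mean replicate inhibition above about 79%, with every replicate also reaching it, limit read from the data; inconclusive = only one of the two criteria met; inactive = mean below limit and not every replicate reaching it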
Target sequence (P55789 whole entry, looked up): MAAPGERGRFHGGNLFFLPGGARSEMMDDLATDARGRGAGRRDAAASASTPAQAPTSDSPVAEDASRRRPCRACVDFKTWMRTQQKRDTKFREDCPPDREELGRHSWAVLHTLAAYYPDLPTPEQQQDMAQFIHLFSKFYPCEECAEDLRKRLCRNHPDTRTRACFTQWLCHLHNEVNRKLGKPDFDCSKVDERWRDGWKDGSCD
CAL PDZ FP-1 – human CAL PDZ-peptide interaction inhibition; Q9HD26; purified CAL PDZ, TMR-peptide fluorescence polarization, 1 h; inhibition, % at 20 µM; hit rate 0.02% among 330,000; AID 504414;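 active = highest replicate inhibition of at least 40%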;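 also: plate controls were DMSO neutral control wells for no effect and unlabeled competitor peptide control wells for full effect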
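Material – purified CerCALP PDZ construct · Detection – FP readout, S and P plane fluorescence · Measure – percent inhibition from loss of millipolarization · Controls – unlabelled peptide for full inhibition, DMSO wells as neutral · Probe or stimulus – TMR-labelled reporter peptide T*-PRC34 bound in PDZ groove · Times – 1 h at RT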
CAL PDZ FP-2 – CAL PDZ (human) peptide binding inhibition. Q9HD26. purified CAL PDZ, TMR-peptide fluorescence polarization, 1 h. inhibition, % at 24.9 µM. hit rate 0.92% among 300,000. AID 602252;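 active = mean inhibition of at least 30% with at least half of replicates also reaching 30%; inconclusive = no clear call, values can overlap the other calls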;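 also: 0% = DMSO neutral control and 100% = excess unlabeled competitor peptide PRC23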
Active calls of the source: *. An excerpt weighted towards active compounds, which were near 4.3% of everything screened.

`CC(=O)OC(C(=O)NC1CCCCC1)c1ccc(Cl)c(Cl)c1` (stereo not drawn) gave DYRK1A inh -7, Rtt109 HAT inh -13, ALR inh 7, CAL PDZ FP-1 -3 and CAL PDZ FP-2 -3.
C=CCn1c(CCSCc2ccccc2)n[nH]c1=S was read as DYRK1A inh -6, Rtt109 HAT inh -5, ALR inh 94*, CAL PDZ FP-1 -2 and CAL PDZ FP-2 1.
`CC(=O)N1CCN(CC(=O)c2ccc(Br)cc2)CC1` gave DYRK1A inh -5, Rtt109 HAT inh 3, CAL PDZ FP-1 -3 and CAL PDZ FP-2 -1.
CN1C(=O)/C(=C\c2ccco2)N=C1c1ccc(Cl)cc1Cl was read as DYRK1A inh 11, Rtt109 HAT inh 6, ALR inh 13, CAL PDZ FP-1 0 and CAL PDZ FP-2 8.
O=Nc1[nH]c(=O)c(/C=C(\O)c2ccccc2)nc1NO was read as DYRK1A inh 23, Rtt109 HAT inh -3, ALR inh 67, CAL PDZ FP-1 0 and CAL PDZ FP-2 -1.
`Cn1c(=O)c(C(=O)CCl)c(N)n(Cc2ccccc2)c1=O` gave DYRK1A inh -19, Rtt109 HAT inh 11, ALR inh 22, CAL PDZ FP-1 0 and CAL PDZ FP-2 4.
For CN1C(=O)Cc2cc(S(=O)(=O)N3CCN(c4cccc(C(F)(F)F)c4)CC3)ccc21 the results were DYRK1A inh -2, Rtt109 HAT inh -8, ALR inh -5, CAL PDZ FP-1 0 and CAL PDZ FP-2 1.
`COC(=O)c1ccc(NC(=O)CSC2=Nc3ccccc3C3CC=NN23)cc1` (stereo not drawn) gave DYRK1A inh -6, Rtt109 HAT inh 2, ALR inh 97*, CAL PDZ FP-1 -2 and CAL PDZ FP-2 3.
For O=C(NCC(c1ccco1)N1CCCCC1)c1ccc(COc2ccc(Cl)cc2)cc1 (stereo not drawn) the results were Rtt109 HAT inh -4 and CAL PDZ FP-1 -1.
Screening O=C(O)c1cc(-c2ccccc2)n[nH]1 returned DYRK1A inh -5, Rtt109 HAT inh -9, ALR inh 0, CAL PDZ FP-1 -2 and CAL PDZ FP-2 -7.
`COc1cccc(SCc2noc(C(=O)NCC3CC3)c2C(=O)NCC2CC2)c1` gave DYRK1A inh 2, Rtt109 HAT inh -2, ALR inh 8, CAL PDZ FP-1 1 and CAL PDZ FP-2 -5.
`COc1ccc(Nc2cc(C(=O)NCCCN3CCN(C)CC3)c3ccccc3n2)c(OC)c1` gave DYRK1A inh -10, Rtt109 HAT inh 7, ALR inh 81*, CAL PDZ FP-1 0 and CAL PDZ FP-2 0.
For C(=N\n1cnnc1)/c1cccc(Oc2ccccc2)c1 the results were DYRK1A inh -7, Rtt109 HAT inh -8, ALR inh -32, CAL PDZ FP-1 0 and CAL PDZ FP-2 -3.
Cc1ccc(-n2nc(C)c(=O)c(-c3ccccc3)c2NC(=O)c2cccs2)cc1 was read as Rtt109 HAT inh -4, ALR inh -1, CAL PDZ FP-1 -1 and CAL PDZ FP-2 12.
Screening CC(=O)c1c(C)[nH]c(C(=O)COC(=O)c2cc(C)oc2C)c1C returned DYRK1A inh 3, Rtt109 HAT inh -6, CAL PDZ FP-1 -1 and CAL PDZ FP-2 6.
`CCCCN(C)S(=O)(=O)c1ccc(C(=O)Nc2nnc(C3=COCCO3)o2)cc1` gave DYRK1A inh 4, ALR inh 91*, CAL PDZ FP-1 -1 and CAL PDZ FP-2 -1.
CC(=O)Nc1ccc(SCC(=O)c2cc(C)n(-c3ccccc3F)c2C)cc1 was read as DYRK1A inh 7, Rtt109 HAT inh 3, ALR inh 98*, CAL PDZ FP-1 0 and CAL PDZ FP-2 -5.
`CC1(C)Cc2nc3oc4c(=S)nc[nH]c4c3cc2CO1` gave DYRK1A inh -4, Rtt109 HAT inh 11, ALR inh 96*, CAL PDZ FP-1 -4 and CAL PDZ FP-2 -4.
Screening CC(=O)Nc1ccc(N2C(=O)CSC2c2ccccc2)cc1 (stereo not drawn) returned DYRK1A inh -2, Rtt109 HAT inh 4, ALR inh 99*, CAL PDZ FP-1 1 and CAL PDZ FP-2 -3.
O=c1ccncn1C1OC(CO)C(O)C1O (stereo not drawn) was read as DYRK1A inh -1, Rtt109 HAT inh -15, CAL PDZ FP-1 0 and CAL PDZ FP-2 1.
For N/C(=N\OC(=O)c1ccc(Cl)cc1Cl)c1ccccn1 the results were DYRK1A inh 8, Rtt109 HAT inh -6, ALR inh 1, CAL PDZ FP-1 -1 and CAL PDZ FP-2 12.
For Cc1nc2nc(-c3cccs3)[nH]c2cc1Br the results were DYRK1A inh 13, Rtt109 HAT inh 11, ALR inh -6, CAL PDZ FP-1 -4 and CAL PDZ FP-2 11.
`Cc1ccc(Sc2ncnc3onc(C)c23)cc1` gave DYRK1A inh -13, Rtt109 HAT inh -4, ALR inh 99*, CAL PDZ FP-1 -1 and CAL PDZ FP-2 6.
COC(=O)Cc1ccc(NC(=S)Nc2ccc(N3CCOCC3)cc2)cc1 was read as DYRK1A inh 5, Rtt109 HAT inh 3, ALR inh 89* and CAL PDZ FP-1 -1.
O=C(CCS(=O)(=O)c1ccccc1)N(CCCN1CCOCC1)c1nc2ccccc2s1 was read as DYRK1A inh -6, Rtt109 HAT inh 3, ALR inh 98* and CAL PDZ FP-1 0.
`CCCc1nc(SC2CCCC2)c2c(=O)n(C)c(=O)n(C)c2n1` gave DYRK1A inh 2, Rtt109 HAT inh 2, ALR inh 98*, CAL PDZ FP-1 -1 and CAL PDZ FP-2 -1.
Screening COc1cc(N/N=C(\C)c2ccc(N)cc2)nc(-c2ccccc2)n1 returned DYRK1A inh -4, Rtt109 HAT inh -4, ALR inh 98* and CAL PDZ FP-1 0.
Screening O=C(CC1C(=O)NCCN1Cc1c(F)cccc1Cl)NC1CCCC1 (stereo not drawn) returned DYRK1A inh -8, Rtt109 HAT inh -4, ALR inh -6, CAL PDZ FP-1 -1 and CAL PDZ FP-2 -2.
For CCOC(=O)C1=NNC(C(=O)c2ccccc2)C1c1ccc(C)cc1 (stereo not drawn) the results were DYRK1A inh 11, Rtt109 HAT inh -5, CAL PDZ FP-1 -1 and CAL PDZ FP-2 59*.
`COc1cc(SC)ccc1C(=O)Nc1ccncc1` gave DYRK1A inh 7, Rtt109 HAT inh 2, ALR inh -10, CAL PDZ FP-1 -2 and CAL PDZ FP-2 31*.
Screening COc1ccc(NC2CCCN(C(=O)CCc3cn[nH]c3)C2)cc1 (stereo not drawn) returned DYRK1A inh 5, Rtt109 HAT inh 6, ALR inh 99*, CAL PDZ FP-1 -1 and CAL PDZ FP-2 0.
`O=C(Cc1ccccc1)NNC(=S)Nc1ccccc1` gave DYRK1A inh -2, Rtt109 HAT inh -9, ALR inh 30, CAL PDZ FP-1 0 and CAL PDZ FP-2 3.
For COC(=O)c1cc(O)c(O)c(O)c1 the results were DYRK1A inh 5, Rtt109 HAT inh 0, ALR inh 96*, CAL PDZ FP-1 -1 and CAL PDZ FP-2 -1.
Nc1c(Nc2ccccc2)c2ccccc2oc1=O was read as DYRK1A inh 16, Rtt109 HAT inh 6, ALR inh 98* and CAL PDZ FP-1 0.
